Source: PubChem BioAssay
NALP1 yeast inh: inhibitors of NALP1 inflammasome in yeast | 280,000 compounds, 0.61% hits | S. cerevisiae NALP1/ASC/caspase-1 growth, X-gal OD620, 72 h | inhibition, % at 10 µM; in the data active means inhibition mostly above about 24%, no sharp cut-off; inactive means mostly below about 32%
PolyA inhibitor: yeast polyadenylation inhibition; S. cerevisiae SKY197-pL101 polyadenylation reporter, beta-gal luminescence; efflux-impaired pdr1/pdr3 knockout yeast; score 100 = 6 SD above DMSO; activity score, % at 12 µM; 300,000 compounds, 0.02% hits;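 active means lowest replicate activity score at least 50, where 100 means six control SD above control mean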;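 further: yeast exposed to compound for 9 h at 30 °C; higher score means more reporter readthrough which indicates perturbed polyadenylation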
NALP3 yeast inh: blocks the NALP3 inflammasome reconstituted in yeast | 330,000 compounds, 0.39% hits | inhibition, % at 10 µM | AID 2825 | Yeast reconstituted NLRP3/ASC/caspase-1, beta-gal luminescence, 24 h;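 active means inhibition of 50% or more; inactive means inhibition below 50%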
Pemphigus Ab inh: human desmoglein-3 autoantibody binding inhibition; P32926; binding (percent of control), % at 10 µM; AID 588358; DSG3-coupled beads, scFv-anti-DSG3-GFP binding, flow cytometry; hits give low values; 310,000 compounds, 0.48% hits;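 active means binding more than 3 SD below its plate's average and above zero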;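 further: hits lower antibody fragment binding to DSG3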
Arrestin-AP2 inh: inhibitors of human beta-arrestin and AP2 interaction; FITC-arrestin peptide / GST-AP2 beads, flow cytometry; AP2 beta2 appendage carries R879A mutation; inhibition, % at 10 µM; 340,000 compounds, 0.31% hits; AID 504490;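 active means inhibition above a set limit, near 3 SD of compounds lacking own fluorescence, cut at about 54% in these data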
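System: GST-AP2 R879A bound to glutathione beads, E. coli-expressed. Also added: 50 nM FITC-arrestin peptide. Schedule: compound with beads 12 min RT, then probe 1 h RT. Signal: bead flow cytometry, FITC channel. Read-out basis: percent response.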
ALR inh: human ALR oxidase inhibition via reduced H2O2; P55789; purified ALR, DTT oxidation, H2O2 HRP-luminol luminescence; 290,000 compounds, 3.8% hits; inhibition, % (concentration not given with the values);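 active means mean replicate inhibition above about 79%, with every replicate also reaching it, limit read from the data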
Target sequence (P55789 whole entry, looked up): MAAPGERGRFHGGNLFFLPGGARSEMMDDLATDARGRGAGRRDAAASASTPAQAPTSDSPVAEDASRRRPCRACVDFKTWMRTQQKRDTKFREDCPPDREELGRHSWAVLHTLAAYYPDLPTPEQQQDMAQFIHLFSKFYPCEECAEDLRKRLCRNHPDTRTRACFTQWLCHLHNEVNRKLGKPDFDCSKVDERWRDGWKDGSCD
Hits are given with their value; – = inactive; ? = inconclusive; · = no result given. This is a sample that favours compounds with a hit; in the whole collection about 4.6% have one here.

SMILES	NALP1 yeast inh	PolyA inhibitor	NALP3 yeast inh	Pemphigus Ab inh	Arrestin-AP2 inh	ALR inh
CC1CCCC(C)N1/N=C/c1ccc(C(=O)O)cc1 (stereo unspecified)	–	?	–	–	–	–
O=C(O)c1ccc(CNC(=O)C2CCN(S(=O)(=O)c3ccc4c(c3)OCCO4)CC2)cc1	·	·	·	–	·	·
COc1cc(NCCCCCCCN)c2ncccc2c1	–	–	–	–	–	96
O=C(O)/C=C/C(=O)Nc1ccc(-c2ccccc2)cc1	–	–	–	–	–	98
O=C(c1ccc(Cl)c(S(=O)(=O)N2CCCCC2)c1)N1CCCC(C(F)(F)F)C1 (stereo unspecified)	·	·	–	·	–	–
O=C(CN1C(=O)NC2(CCCC2)C1=O)Nc1cc(S(=O)(=O)N2CCOCC2)ccc1OCC(F)(F)F	–	–	–	–	–	–
O=C(Cn1c(=O)oc2cc(S(=O)(=O)N3CCc4ccccc43)ccc21)N1CCCCC1	–	–	–	–	–	88
Oc1ccc(Cl)cc1CNc1cnc2ccccc2c1	–	–	–	–	–	–
CCN(CC)S(=O)(=O)c1ccc(C(=O)Nc2nnc(CSC)o2)cc1	–	–	–	–	–	91
O=C(CN1CCCc2ccccc21)N/N=C/c1ccccc1	–	–	–	–	–	–
O=C(CSC1=NC(=O)C(c2ccccc2)C(=O)N1)Nc1ccccc1Cl (stereo unspecified)	–	–	–	–	–	98.7
COc1ccc(CCNC(=O)COC(=O)c2cccs2)cc1OC	–	–	–	–	–	–
COC(=O)c1ccc(CSc2nc3c(cnn3-c3ccc(C)cc3)c(=O)[nH]2)o1	–	–	–	–	–	–
COc1cccc(CN2CC(C(=O)N(C)CCCC3CCCC3)CCC2=O)c1 (stereo unspecified)	–	–	–	–	–	–
C=C(C)Cn1c(CN(C)Cc2ccccc2)nc2c1c(=O)n(C)c(=O)n2C	–	–	–	–	–	–
COc1ccc(CCOC(=O)c2ccc(NC(=O)CC#N)cc2)cc1	–	–	–	–	–	89
CCN1CCCc2cc(CN(CCN3CCOCC3)C(=S)Nc3cccc(OC)c3)ccc21	–	–	–	–	–	87
CC1=C(C(=O)Nc2ccccc2C(=O)N2CCN(c3ccccc3)CC2)SCCO1	·	·	·	–	·	·
CCCCCN(C(=O)CCC(=O)OCC(=O)c1ccc(C(C)CC)cc1)c1c(N)n(CCCC)c(=O)[nH]c1=O (stereo unspecified)	·	–	–	–	–	–
O=C(CN1CCOc2ccccc21)NCc1ccc(Cl)cc1	–	–	–	–	–	99
CNC(=O)COC(=O)c1ccc(NC(=O)CC#N)cc1	–	–	–	–	–	98
CCc1ccc(NC(=O)CC2C(=O)N(c3ccc(C)cc3)C(=O)N2CCc2ccncc2)cc1 (stereo unspecified)	–	–	–	–	–	–
COc1ccc(OC)c(CCNC(=O)c2ccc3c(c2)N(Cc2ccc(F)cc2)CCS3)c1	–	–	–	–	–	–
CN(Cc1ccccc1)C(=O)c1[nH]cnc1C(=O)Nc1cccc(Cl)c1	·	·	–	–	–	–
O=C(C1CC1)N1CCN=C1SCc1ccccc1Cl	–	–	–	–	–	99.2
SMILES	NALP1 yeast inh	PolyA inhibitor	NALP3 yeast inh	Pemphigus Ab inh	Arrestin-AP2 inh	ALR inh
COc1ccc(OC)c(S(=O)(=O)NC2CC(=O)N(c3cccc(F)c3)C2)c1 (stereo unspecified)	·	–	–	–	–	–
Cc1ccccc1C(=O)Nc1ccc(C(=O)N/N=C/c2ccc(O)cc2)cc1	–	–	–	?	–	95
Nc1nc(Cl)cc(Oc2ccc([N+](=O)[O-])cc2)n1	–	–	–	55	–	–
CCc1ccccc1NC(=O)C1CCCN(S(=O)(=O)c2ccc3c(c2)CC(C)N3C(C)=O)C1 (stereo unspecified)	–	–	–	–	–	·
CN1/C(=C\C=N\NC(=O)c2cccnc2)C(C)(C)c2ccccc21	–	–	–	–	–	98
CCOc1ccc(C(Nc2cccnc2)c2cc(Cl)c3cccnc3c2O)cc1 (stereo unspecified)	44	·	–	–	–	–
CC(Oc1cccc(Cl)c1)C(=O)N(C)CC(=O)Nc1ccc(N2CCOCC2)cc1 (stereo unspecified)	·	–	–	–	–	93
CC(C)(C)NC(=O)CCN(/N=C/c1ccccc1O)C1=NS(=O)(=O)c2ccccc21	–	–	–	–	–	–
CC(C)N=Cc1c(O)[nH]c2ccccc12	–	–	–	–	–	99
O=S(=O)(Nc1nccs1)c1ccc(NCc2cc(Br)cc(Br)c2O)cc1	–	–	–	–	–	–
COc1ccc(NC(=O)CSc2nccn2Cc2ccco2)cc1	–	–	–	–	–	98.8
COC(=O)Cc1ccc(NC(=O)c2ccc(Br)o2)cc1	–	–	–	–	–	–
O=C(CSc1nc2ccccc2s1)Nc1cc(C(=O)O)cc(C(=O)O)c1	–	–	–	–	–	99
CC(=O)Nc1ccc(S(=O)(=O)Nc2cc(S(=O)(=O)N3CCCCC3)ccc2O)cc1	·	·	–	?	–	·
O=C(c1cc(-c2ccc3c(c2)OCO3)on1)N1CCN(c2ccc(F)cc2)CC1	–	–	–	–	–	·
CCC(C)Sc1cc(C)c(C#N)c2nc3ccccc3n12 (stereo unspecified)	–	–	–	–	–	·
Cc1cccc(CSc2nc3ccccc3c(=O)n2C)c1	·	·	–	–	–	–
O=C(c1ccoc1)N1CCCC(N2CCN(c3cccc(Cl)c3)CC2)C1 (stereo unspecified)	–	–	–	–	–	93
Cn1c(SCC(=O)NC2CCCCC2)nnc1-c1ccccn1	–	–	–	–	–	–
Cc1ccc(S(=O)(=O)N(CC(=O)c2ccccc2)C(=O)N2CCN(C)CC2)cc1	·	–	–	–	–	·
Fc1ccc(-n2c(CN3CCCCC3)n[nH]c2=S)cc1	–	–	–	·	–	86.9
O=C(c1cc(-c2ccc(O)cc2)on1)N1CCN(c2ccc(F)cc2)CC1	–	–	–	–	–	91
CCOC(=O)/C(C#N)=C\c1ccc(CC)s1	–	–	–	–	–	–
Cn1c(-c2cccc([N+](=O)[O-])c2)cnc1NCc1cccc(F)c1	–	–	–	–	–	98.6
CCOC(=O)[C@H]1[C@H]2COc3ccc(Br)cc3[C@@H]2N2C(=O)c3ccc(Cl)cc3NC(=O)[C@@]12C	·	·	–	–	–	·
O=S(=O)(c1ccc(-c2nc3ccccc3s2)cc1)N1CCCC1	–	–	–	–	–	–
O=C(O)c1ccc(/C=N/Nc2nc3ccccc3[nH]2)cc1	–	–	–	–	–	–
Cc1occc1C(=O)Nc1c(F)c(F)c(F)c(F)c1F	–	–	–	–	–	97
CCCc1cc(=O)[nH]c(SCC(=O)NC2(C#N)CCCCC2)n1	·	·	–	–	–	–
CCOc1ccc(NC(=O)CN(C)C(=O)CCCOc2ccc(Cl)c(C)c2)cc1OCC	–	–	–	·	–	–
